Source: the array DNA melting data of Ke et al. (doi:10.1101/2024.01.08.574731)

Assays:
[1] = folding enthalpy; higher = less favourable; fluorescence melt of hairpins on a sequencing array, two-state fit; details: sodium 0.088 M
Procedure, shortened: (§1)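 Folding enthalpy and melting temperature come from bootstrapped two-state fits to Cy3 fluorescence of library hairpins carrying annealed Cy3 and quencher oligos on a sequenced MiSeq flow cell. Imaging was done in 50 mM Na-HEPES pH 8.0, 25 mM NaCl, stepping by 2.5 °C up to 60 °C, and signals were normalised to pre-quench Cy3 and to control constructs. Results of four replicates were combined by inverse variance, and fitted temperatures were raised by 9.35 °C to match UV melts.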

[2] = melting temperature; fluorescence melt of hairpins on a sequencing array, two-state fit, raised by 9.35 °C to match UV melts; details: sodium 0.088 M
Procedure, shortened: as §1

Sequence	folding enthalpy [1] [kcal/mol]	Tm [2] [°C]
CGCACGCGGAAACGCGCG (((..(((....))))))	-9.61	57
CGCACGGAAACGTACGCG ((((((....)))..)))	-22.1	46.1
CGCACGGAAACGTGTGCG ((((((....)))..)))	-17.6	57.5
CGCACGGAAACGTTAGCG ((((((....)))..)))	-31.9	44.8
CGCAGCCGGAAACGGGCG (((..(((....))))))	-20	47.9
CGCATCGGAAACGAAGCG (((.(((....))).)))	-31.2	51.7
CGCATCGGAAACGAGCG (((.(((....))))))	-31.8	49.5
CGCATGCGGAAACGCGCG (((..(((....))))))	-20.8	52.1
CGCCACCGGAAACGGGCG (((..(((....))))))	-26.2	49.3
CGCCACGGAAACGTAGCG (((.(((....))).)))	-37.7	50.1
CGCCACGGAAACGTCGCG (((.(((....))).)))	-39.2	48.3
CGCCAGAAATGGCG (((((....)))))	-31.5	66.4
CGCCCGGAAACGGCGGCG ((((((....)))..)))	-24.4	55.7
CGCCCGGAAACGGCTGCG ((((((....)))..)))	-21.1	46.2
CGCCCGGAAACGGTTGCG ((((((....)))..)))	-25.5	48.6
CGCCGACGGAAACGTGCG (((..(((....))))))	-27.6	45.5
CGCCGGCGGAAACGCGCG (((..(((....))))))	-21.1	51.5
CGCCTCGGAAACGAGCG (((.(((....))))))	-26.9	54.8
CGCGACCGGAAACGGGCG (((..(((....))))))	-11.7	60
CGCGATCGGAAACGAGCG (((..(((....))))))	-34.2	53
CGCGCGGAAACGCCGCG ((((((....))).)))	-20	69.2
CGCGCGGAAACGCCGGCG ((((((....)))..)))	-22.2	54.3
CGCGGAAAGGTCCGCG ((((((....))))))	-45.8	61.9

Sequence	folding enthalpy [1] [kcal/mol]	Tm [2] [°C]
CGCGGAACTGTCCGCG ((((((....))))))	-45.6	64.8
CGCGGAACTTCCGCG ((((((...))))))	-37.8	61.3
CGCGGAATTATCCGCG ((((((....))))))	-41.5	67.2
CGCGGACCAATCCGCG ((((((....))))))	-39.2	62.2
CGCGGACCTCTCCGCG ((((((....))))))	-31.9	68.7
CGCGGACGGAAACGTGCG (((..(((....))))))	-36.2	50
CGCGGACGGCTCCGCG ((((((....))))))	-23.5	68.5
CGCGGATAACTCCGCG ((((((....))))))	-38	62.2
CGCGGGCGGAAACGCGCG (((..(((....))))))	-14.9	65.4
CGCGTACGGAAACGTGCG (((..(((....))))))	-23.7	50
CGCGTCCGGAAACGGGCG (((..(((....))))))	-14	55.2
CGCTCGGAAACGAAGCG ((((((....))).)))	-29.5	53.6
CGCTCGGAAACGACAGCG ((((((....)))..)))	-25.5	45
CGCTCGGAAACGAGTGCG ((((((....)))..)))	-15.8	44.9
CGCTGACGGAAACGTGCG (((..(((....))))))	-26.1	47.5
CGCTGCCGGAAACGGGCG (((..(((....))))))	-22.8	46.7
CGCTGCGGAAACGCCGCG (((.(((....))).)))	-29.1	56.5
CGCTTCGGAAACGATGCG (((.(((....))).)))	-43.3	54.6
CGGAACCGGAAACGGCCG (((..(((....))))))	-23.2	40.1
CGGAACGGAAACGTCCG (((.(((....))))))	-30.1	47.8
CGGAAGCGGAAACGCCCG (((..(((....))))))	-21.3	50.5
CGGAATCGGAAACGACCG (((..(((....))))))	-16.6	35.3
CGGACCCGGAAACGGCCG (((..(((....))))))	-18.8	38.9

Sequence	folding enthalpy [1] [kcal/mol]	Tm [2] [°C]
CGGACGCGGAAACGCCCG (((..(((....))))))	-25.3	48.8
CGGACGGAAACGTTTCCG ((((((....)))..)))	-12.5	46.4
CGGAGCGGAAACGCACCG (((.(((....))).)))	-35	58.7
CGGAGCGGAAACGCGCCG (((.(((....))).)))	-27	68.6
CGGAGTCGGAAACGACCG (((..(((....))))))	-15.9	41.3
CGGATCGGAAACGAACCG (((.(((....))).)))	-42.7	52
CGGATCGGAAACGACCCG (((.(((....))).)))	-38.1	50
CGGATGAAAATCCG (((((....)))))	-25.5	56
CGGCAACGGAAACGTCCG (((..(((....))))))	-13	39.2
CGGCACCGGAAACGGCCG (((..(((....))))))	-29.1	49.2
CGGCACGGAAACGTACCG (((.(((....))).)))	-30.5	50.4
CGGCCGGAAACGGCCCCG ((((((....)))..)))	-6	35.4
CGGCCGGAAACGGTACCG ((((((....)))..)))	-18.4	43.1
CGGCCGGAAACGGTCCG ((((((....))).)))	-32	57.7
CGGCGCGGAAACGCTCCG (((.(((....))).)))	-33.7	56.5
CGGCGGCGGAAACGCCCG (((..(((....))))))	-10.4	49.3
CGGCTCGGAAACGACCCG (((.(((....))).)))	-29.4	42.9
CGGCTCGGAAACGACCG (((.(((....))))))	-31.8	50.9
CGGGACGGAAACGTGCCG (((.(((....))).)))	-19.1	60.3
CGGGCGGAAACGCACCCG ((((((....)))..)))	-13.1	48.8
CGGGCGGAAACGCCTCCG ((((((....)))..)))	-8.08	36.1
CGGGCGGAAACGCGACCG ((((((....)))..)))	-30.5	57.8
CGGGCGGAAACGCGGCCG ((((((....)))..)))	-36	59.5

Sequence	folding enthalpy [1] [kcal/mol]	Tm [2] [°C]
CGGGCGGAAACGCTACCG ((((((....)))..)))	-24.3	45.8
CGGGCGGAAACGCTCCCG ((((((....)))..)))	-14.7	48.1
CGGGCGGAAACGCTCCG ((((((....))).)))	-26.4	54.2
CGGGTCGGAAACGATCCG (((.(((....))).)))	-45.1	58
CGGTAACGGAAACGTCCG (((..(((....))))))	-24.6	37.9
CGGTACGGAAACGTTCCG (((.(((....))).)))	-32.4	49.8
CGGTCCCGGAAACGGCCG (((..(((....))))))	-21.1	41.3
CGGTCCGGAAACGGTCCG (((.(((....))).)))	-40.5	55.6
CGGTCGGAAACGACGCCG ((((((....)))..)))	-11.7	36.7
CGGTCGGAAACGAGACCG ((((((....)))..)))	-38.6	49.9
CGGTCGGAAACGATTCCG ((((((....)))..)))	-19.8	43.9
CGGTGCGGAAACGCTCCG (((.(((....))).)))	-34.8	62
CGGTTCGGAAACGATCCG (((.(((....))).)))	-36	51
CGGTTGCGGAAACGCCCG (((..(((....))))))	-22.3	46.5
CGGTTTCGGAAACGACCG (((..(((....))))))	-17.1	38
CGTAACGGAAACGTGACG (((.(((....))).)))	-47	49.6
CGTAATCGGAAACGAACG (((..(((....))))))	-7.75	20.9
CGTACGGAAACGTAACG ((((((....))).)))	-28.7	45.3
CGTACGGAAACGTCAACG ((((((....)))..)))	-13.5	32.2
CGTACGGAAACGTTTACG ((((((....)))..)))	-16	37.3
CGTAGCGGAAACGCCACG (((.(((....))).)))	-32	46.9
CGTATGAAAATACG (((((....)))))	-24.1	47.4
